Results published in ChEMBL document CHEMBL2331304, “N1,N3-disubstituted uracils as nonnucleoside inhibitors of HIV-1 reverse transcriptase” (Bioorg Med Chem, 2013).
Calls of active or inactive are those of the source. The rule behind the calls is not given here.

Key:
Human alphaherpesvirus 3 = assay: Antiviral activity against Varicella zoster virus; type: functional, organism-based
How it was run: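 VZV strain Oka and the TK− strain 07-1 were inoculated at 20 PFU onto confluent cell monolayers in the presence of varying compound concentrations. Plaque formation was recorded once complete in untreated infected controls.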

Vaccinia virus = assay: Antiviral activity against Vaccinia virus; type: functional, organism-based; conditions: Orthopoxvirus vaccinia
MT4 = assay: Cytotoxicity against human MT4 cells after 4 days by MTT assay; type: cell-based; conditions: mt4, 96 h
[1] = tested on: Mammalian orthoreovirus 1; assay: Antiviral activity against Reovirus 1; type: functional, organism-based
Feline coronavirus = assay: Antiviral activity against Feline coronavirus; type: functional, organism-based
[2] = Selectivity index, ratio of CC50 for human MT4 cells to EC50 for HIV1 3B infected in human MT4 cells; type: toxicity, cell-based; conditions: MT4 cells (uninfected for CC50; HIV-1 3B infected for EC50)
Sindbis virus = assay: Antiviral activity against Sindbis virus; type: functional, organism-based
Coxsackievirus B4 = assay: Antiviral activity against Coxsackievirus B4; type: functional, organism-based
[3] = tested on: Respiratory syncytial virus; assay: Antiviral activity against Respiratory syncytial virus; type: functional, organism-based
[4] = tested on: Vesicular stomatitis virus; assay: Antiviral activity against Vesicular stomatitis virus; type: functional, organism-based
Human alphaherpesvirus 2 = assay: Antiviral activity against Human herpesvirus 2; type: functional, organism-based
How it was run: (§1)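 Confluent HEL, Vero, HeLa or MDCK monolayers (cell type per virus not specified) were inoculated with 100 CCID50 of virus, with a range of compound concentrations. Strains were HSV-1 KOS and TK− ACV-resistant KOS, HSV-2 Lyons and G, and HCMV AD-169 and Davis. Cytopathicity or plaques were scored once complete in untreated infected controls.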

Influenza A virus [5] = assay: Antiviral activity against Influenza A virus H3N2; type: functional, organism-based
Influenza B virus = assay: Antiviral activity against influenza B virus; type: functional, organism-based
Influenza A virus [6] = assay: Antiviral activity against Influenza A virus H1N1; type: functional, organism-based
[7] = molecular target: Human immunodeficiency virus type 1 reverse transcriptase (Human immunodeficiency virus 1, UniProt Q72547); assay: Non-competitive inhibition of wild type HIV1 reverse transcriptase p66/p51 after 30 mins by liquid scintillation counting
Human alphaherpesvirus 1 = assay: Antiviral activity against Human herpesvirus 1; type: functional, organism-based; how it was run: as §1
Punta Toro virus = assay: Antiviral activity against Punta Toro virus; type: functional, organism-based
Human respirovirus 3 = assay: Antiviral activity against Parainfluenza virus 3; type: functional, organism-based
[8] = tested on: Human immunodeficiency virus 1; assay: Antiviral activity against HIV1 3B infected in human MT4 cells assessed as inhibition of virus-induced cytopathic effect after 4 days by MTT assay; type: functional, organism-based; conditions: Human immunodeficiency virus 1, 3B, MT4, 96 h
How it was run: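 HIV-1 in MT-4 cells at 1 × 10^5 cells/ml, infected at MOI 0.02 (virus stock titrated as CCID50), then plated immediately onto varying compound concentrations. After 4 days at 37 °C, viable cells counted by MTT.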

Human betaherpesvirus 5 = assay: Antiviral activity against HCMV Davis; type: functional, organism-based; conditions: Human betaherpesvirus 5, Davis; how it was run: as §1

SMILES	Activity (Human alphaherpesvirus 3)	Activity (Vaccinia virus)	CC50 (MT4) [µM]	Activity [1]	Activity (Feline coronavirus)	selectivity ratio [2]	Activity (Sindbis virus)	Activity (Coxsackievirus B4)	Activity [3]	Activity [4]	Activity (Human alphaherpesvirus 2)	Activity (Influenza A virus [5])	Activity (Influenza B virus)	Activity (Influenza A virus [6])	Ki [7] [µM]	Activity (Human alphaherpesvirus 1)	Activity (Punta Toro virus)	Activity (Human respirovirus 3)	EC50 [8] [µM]	IC50 (Human betaherpesvirus 5) [µM]
Cc1cccc(OCCn2ccc(=O)n(Cc3ccccc3)c2=O)c1	inactive	inactive	207	inactive	inactive	6.7	inactive	inactive	inactive	inactive	inactive	inactive	inactive	inactive	> 100	inactive	inactive	inactive	31	–
Cc1ccc(OCCn2ccc(=O)n(Cc3cc(C)ccc3C)c2=O)cc1	inactive	inactive	> 343	inactive	inactive	> 66	inactive	inactive	inactive	inactive	inactive	inactive	inactive	inactive	10	inactive	inactive	inactive	5.2	–
O=c1ccn(C/C=C/c2ccccc2)c(=O)n1Cc1ccccc1	inactive	inactive	160	inactive	inactive	20	inactive	inactive	inactive	inactive	inactive	inactive	inactive	inactive	29	inactive	inactive	inactive	7.85	–
N#Cc1ccc(OCCn2ccc(=O)n(Cc3ccccc3)c2=O)cc1	inactive	inactive	166	inactive	inactive	3.9	inactive	inactive	inactive	inactive	inactive	inactive	inactive	inactive	51	inactive	inactive	inactive	43	–
O=c1ccn(CCOc2ccccc2)c(=O)n1Cc1ccccc1	inactive	inactive	193	inactive	inactive	20	inactive	inactive	inactive	inactive	inactive	inactive	inactive	inactive	68	inactive	inactive	inactive	9.5	–
Cc1ccc(OCCn2ccc(=O)n(Cc3ccccc3)c2=O)cc1	inactive	inactive	187	inactive	inactive	17	inactive	inactive	inactive	inactive	inactive	inactive	inactive	inactive	52	inactive	inactive	inactive	11	–
Cc1ccc(OCCn2ccc(=O)n(C(C)c3ccccc3)c2=O)cc1 (centres undefined)	inactive	inactive	132	inactive	inactive	20	inactive	inactive	inactive	inactive	inactive	inactive	inactive	inactive	12	inactive	inactive	inactive	6.5	–
O=c1ccn(CCOc2ccc(F)cc2)c(=O)n1Cc1ccccc1	inactive	inactive	187	inactive	inactive	6.9	inactive	inactive	inactive	inactive	inactive	inactive	inactive	inactive	71	inactive	inactive	inactive	27	–
O=c1ccn(CCOc2ccc(-c3ccccc3)cc2)c(=O)n1Cc1ccccc1	inactive	inactive	31	inactive	inactive	3.8	inactive	inactive	inactive	inactive	inactive	inactive	inactive	inactive	8.1	inactive	inactive	inactive	8.3	–
Cc1ccc(OCCn2ccc(=O)n(Cc3cccc(C)c3)c2=O)cc1	inactive	inactive	≥ 38	inactive	inactive	≥ 11	inactive	inactive	inactive	inactive	inactive	inactive	inactive	inactive	6.6	inactive	inactive	inactive	3.4	–
Cc1ccc(OCCn2ccc(=O)n(Cc3ccccc3)c2=O)cc1C	inactive	inactive	60	inactive	inactive	–	inactive	inactive	inactive	inactive	inactive	inactive	inactive	inactive	> 100	inactive	inactive	inactive	> 60	–
Nc1ccn(C[C@@H](CO)OCP(=O)(O)O)c(=O)n1 [CIDOFOVIR]	–	–	–	–	–	–	–	–	–	–	–	–	–	–	–	–	–	–	–	1
